Reference: ChEMBL document CHEMBL5096186, “Design, Synthesis, and Biological Evaluation of Novel Pyrimido[4,5-b]indole Derivatives Against Gram-Negative Multidrug-Resistant Pathogens” (J Med Chem, 2021)
Values after ≈ are worked out from the molar mass of the structure shown.

What was measured:
Escherichia coli [1] = experiment: Antibacterial activity against ESBL-producing multidrug resistant Escherichia coli assessed as reduction in bacterial growth incubated for 18 to 20 hrs by CLSI based microdilution method; format: functional; conditions: time 18-20 hrs
Method in brief: (§1)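 Broth microdilution per CLSI. Compounds dissolved in DMSO (levofloxacin and meropenem in water) as 64 μg/mL stock, then serial twofold dilutions in broth giving 64 to 0.008 μg/mL. […] Clinical isolates tested as several strains per group; racemic GP-1 served as positive control; values given as MIC ranges.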

Escherichia coli [2] = experiment: Antibacterial activity against multidrug resistant wild type Escherichia coli ATCC BAA-2340 assessed as reduction in bacterial growth incubated for 18 to 20 hrs by CLSI based microdilution method; format: functional; conditions: time 18-20 hrs; method in brief: as §1
Escherichia coli [3] = experiment: Antibacterial activity against multidrug resistant wild type Escherichia coli NCTC 13353 assessed as reduction in bacterial growth incubated for 18 to 20 hrs by CLSI based microdilution method; format: functional; conditions: time 18-20 hrs; method in brief: as §1
Klebsiella pneumoniae [4] = experiment: Antibacterial activity against KPC2-producing multidrug resistant Klebsiella pneumoniae assessed as reduction in bacterial growth incubated for 18 to 20 hrs by CLSI based microdilution method; format: functional; conditions: time 18-20 hrs; method in brief: as §1
Klebsiella pneumoniae [5] = experiment: Antibacterial activity agains wild type Klebsiella pneumoniae ATCC BAA-1705 assessed as reduction in bacterial growth incubated for 18 to 20 hrs by CLSI based microdilution method; format: functional; conditions: time 18-20 hrs
Method in brief: (§2)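 CLSI broth microdilution. Compounds in DMSO (levofloxacin and meropenem in water), serial twofold dilutions in broth, 64 to 0.008 μg/mL. […] Results reported as MIC ranges across strains.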

Klebsiella pneumoniae [6] = experiment: Antibacterial activity agains wild type Klebsiella pneumoniae ATCC BAA-2470 assessed as reduction in bacterial growth incubated for 18 to 20 hrs by CLSI based microdilution method; format: functional; conditions: time 18-20 hrs; method in brief: as §1
Acinetobacter baumannii [7] = experiment: Antibacterial activity agains OXA23-producing multidrug resistant Acinetobacter baumannii assessed as reduction in bacterial growth incubated for 18 to 20 hrs by CLSI based microdilution method; format: functional; conditions: time 18-20 hrs; method in brief: as §1
Acinetobacter baumannii [8] = experiment: Antibacterial activity against wild type Acinetobacter baumannii NCTC 13304 assessed as reduction in bacterial growth incubated for 18 to 20 hrs by CLSI based microdilution method; format: functional; conditions: time 18-20 hrs; method in brief: as §1
Pseudomonas aeruginosa [9] = experiment: Antibacterial activity against IMP4-producing multidrug resistant Pseudomonas aeruginosa assessed as reduction in bacterial growth incubated for 18 to 20 hrs by CLSI based microdilution method; format: functional; conditions: time 18-20 hrs; method in brief: as §1
Pseudomonas aeruginosa [10] = experiment: Antibacterial activity against wild type Pseudomonas aeruginosa ATCC 27853 assessed as reduction in bacterial growth incubated for 18 to 20 hrs by CLSI based microdilution method; format: functional; conditions: time 18-20 hrs; method in brief: as §2
[11] = AUC (0 to infinity) in Sprague-Dawley rat at 5 mg/kg, iv measured upto 24 hrs by LC-MS/MS analysis; format: ADME, organism-based; set-up: time < 24 hrs, dose 5 mg/kg, route iv; conditions: in vivo
Method in brief: (§3)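 Male Sprague-Dawley rats, n = 3 per group, single intravenous dose. For 4 mg/kg: 180–280 g rats, vehicle 5% DMSO + 5% EtOH + 40% PEG300 + 50% saline, blood from the retrobulbar vein at 0.05–24 h. For 5 and 20 mg/kg: 180–300 g rats, vehicle 5% DMSO + 5% solutol + 90% saline, sampled at 0.083–24 h. Plasma quantified by LC/MS/MS. Parameters from mean plasma concentration by noncompartmental analysis; values are mean ± standard deviation.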

[12] = Elimination half life in Sprague-Dawley rat at 5 mg/kg, iv measured upto 24 hrs by LC-MS/MS analysis; format: ADME, organism-based; conditions: in vivo, read-out: beta t1/2 (converted); method in brief: as §3
[13] = MRT in Sprague-Dawley rat at 5 mg/kg, iv measured upto 24 hrs by LC-MS/MS analysis; format: ADME, organism-based; conditions: in vivo; method in brief: as §3
[14] = Clearance in Sprague-Dawley rat at 5 mg/kg, iv measured upto 24 hrs by LC-MS/MS analysis; format: ADME, organism-based; conditions: in vivo; method in brief: as §3
[15] = Volume of distribution at the steady state in Sprague-Dawley rat at 5 mg/kg, iv measured upto 24 hrs by LC-MS/MS analysis; format: ADME, organism-based; conditions: in vivo, read-out: Vdss; method in brief: as §3
Staphylococcus aureus [16] = experiment: Antibacterial activity against methicillin-resistant Staphylococcus aureus strains 15 1 to 4 assessed as reduction in bacterial growth incubated for 18 to 20 hrs by CLSI based microdilution method; format: functional; conditions: time 18-20 hrs; method in brief: as §1
Staphylococcus aureus [17] = experiment: Antibacterial activity against methicillin-sensitive Staphylococcus aureus strains 15 1 to 4 assessed as reduction in bacterial growth incubated for 18 to 20 hrs by CLSI based microdilution method; format: functional; conditions: time 18-20 hrs; method in brief: as §1
[18] = tested on: Staphylococcus epidermidis; experiment: Antibacterial activity against methicillin-sensitive Staphylococcus epidermidis strains 15 1 to 4 assessed as reduction in bacterial growth incubated for 18 to 20 hrs by CLSI based microdilution method; format: functional; conditions: time 18-20 hrs; method in brief: as §1
Escherichia coli [19] = experiment: Antibacterial activity against ESBL-producing Escherichia coli ATCC 35218 strains 15 1 to 3 assessed as reduction in bacterial growth incubated for 18 to 20 hrs by CLSI based microdilution method; format: functional; conditions: time 18-20 hrs; method in brief: as §2
Escherichia coli [20] = experiment: Antibacterial activity against Escherichia coli ATCC 35218 strains 15 1 to 3 assessed as reduction in bacterial growth incubated for 18 to 20 hrs by CLSI based microdilution method; format: functional; conditions: time 18-20 hrs; method in brief: as §2
Pseudomonas aeruginosa [21] = experiment: Antibacterial activity against multidrug resistant Pseudomonas aeruginosa strains 15 1 to 3 assessed as reduction in bacterial growth incubated for 18 to 20 hrs by CLSI based microdilution method; format: functional; conditions: time 18-20 hrs; method in brief: as §1
[22] = target: hERG (KCNH2) potassium channel (Homo sapiens, UniProt Q12809); experiment: Inhibition of hERG potassium channel assessed as maximum inhibition rate at 40 uM at -80 mV holding potential incubated for 120 seconds by whole cell-automated voltage clamp analysis assay relative to control; format: toxicity; conditions: time 120 sec
hERG (KCNH2) potassium channel, sequence (Q12809 whole entry): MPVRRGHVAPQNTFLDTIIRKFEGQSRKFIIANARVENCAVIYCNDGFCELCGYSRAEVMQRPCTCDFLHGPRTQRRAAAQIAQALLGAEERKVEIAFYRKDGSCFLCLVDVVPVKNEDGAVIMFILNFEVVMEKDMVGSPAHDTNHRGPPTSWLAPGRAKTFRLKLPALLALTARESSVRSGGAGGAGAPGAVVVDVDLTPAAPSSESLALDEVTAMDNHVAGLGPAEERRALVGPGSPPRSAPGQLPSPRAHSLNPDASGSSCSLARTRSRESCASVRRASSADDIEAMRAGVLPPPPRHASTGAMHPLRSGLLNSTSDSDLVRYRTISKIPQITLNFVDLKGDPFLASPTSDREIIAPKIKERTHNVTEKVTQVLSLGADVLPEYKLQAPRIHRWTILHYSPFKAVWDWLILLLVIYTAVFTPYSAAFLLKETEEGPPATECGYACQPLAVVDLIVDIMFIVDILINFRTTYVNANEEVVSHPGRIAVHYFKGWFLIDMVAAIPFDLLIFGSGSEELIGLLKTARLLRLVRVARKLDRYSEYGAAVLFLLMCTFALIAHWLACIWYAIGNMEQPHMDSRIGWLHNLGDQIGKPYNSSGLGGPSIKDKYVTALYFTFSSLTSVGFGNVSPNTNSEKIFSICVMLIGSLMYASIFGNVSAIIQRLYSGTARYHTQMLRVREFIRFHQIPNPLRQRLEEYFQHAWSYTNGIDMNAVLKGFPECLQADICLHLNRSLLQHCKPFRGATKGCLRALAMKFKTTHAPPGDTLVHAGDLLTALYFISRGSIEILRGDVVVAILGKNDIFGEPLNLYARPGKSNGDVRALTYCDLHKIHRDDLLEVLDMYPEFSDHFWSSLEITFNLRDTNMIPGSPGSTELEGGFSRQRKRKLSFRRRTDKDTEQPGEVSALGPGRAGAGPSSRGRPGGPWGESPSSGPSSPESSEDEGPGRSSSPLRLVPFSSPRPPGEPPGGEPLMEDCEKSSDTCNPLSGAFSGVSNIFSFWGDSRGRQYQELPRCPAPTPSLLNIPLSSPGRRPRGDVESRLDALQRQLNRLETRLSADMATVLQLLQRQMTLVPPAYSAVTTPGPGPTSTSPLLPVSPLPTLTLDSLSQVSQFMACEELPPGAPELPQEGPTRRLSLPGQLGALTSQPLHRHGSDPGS
Method in brief: (§4)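 Automated whole-cell patch clamp, holding potential −80 mV. Voltage protocol applied every 20 s. Baseline set with external solution containing 0.1% DMSO and stabilised 3 min. Compound applied until steady state, at least 3 min, then washout. Maximum tested concentration 40 μM, or 3 μM for cisapride as positive control.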

[23] = target: Voltage-gated inwardly rectifying potassium channel KCNH2 (Homo sapiens, UniProt Q12809); experiment: Inhibition of hERG potassium channel assessed as […] at -80 mV holding potential incubated for 120 seconds by whole cell-automated voltage clamp analysis assay; format: toxicity; method in brief: as §4
Voltage-gated inwardly rectifying potassium channel KCNH2, sequence (Q12809 whole entry): as above

[24] = Cytotoxicity against human L02 cells assessed as cell viability measured for 48 hrs by CCK-8 assay; format: toxicity, cell-based
Method in brief: (§5)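 Cells seeded at 1 × 10⁴ per well and grown for 48 h. Then exposed to test articles at 1–200 μM for another 48 h (n = 6). Viability by CCK-8 added for 2 h, absorbance read at 450 nm. CC50 calculated and reported as the mean.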

[25] = Cytotoxicity against human HEK293 cells assessed as cell viability measured for 48 hrs by CCK-8 assay; format: toxicity, cell-based; method in brief: as §5
[26] = Metabolic stability in rat liver microsome assessed as elimination half life at 0.1 uM in presence of NADPH incubated upto 60 mins by LC-MS/MS analysis; format: ADME; conditions: liver microsomes, read-out: beta t1/2
Method in brief: (§6)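 Compound at 0.1 μM final, in 0.01% DMSO with 0.005% BSA. Incubated with rat or human liver microsomes at 0.33 mg/mL in 0.1 M Tris-HCl, pH 7.4, with 5 mM MgCl₂ and 1 mM NADPH, at 37 °C. Samples at 0, 7, 17, 30 and 60 min quenched with cold methanol and analysed by LC-MS/MS. Half-life, Cl_int and MF% derived as previously described.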

[27] = Metabolic stability in human liver microsome assessed as elimination half life at 0.1 uM in presence of NADPH incubated upto 60 mins by LC-MS/MS analysis; format: ADME; conditions: liver microsomes, read-out: beta t1/2; method in brief: as §6
[28] = Metabolic stability in rat liver microsome assessed as intrinsic clearance at 0.1 uM in presence of NADPH incubated upto 60 mins by LC-MS/MS analysis; format: ADME; conditions: microsomes, 1 h; method in brief: as §6
[29] = Metabolic stability in human liver microsome assessed as intrinsic clearance at 0.1 uM in presence of NADPH incubated upto 60 mins by LC-MS/MS analysis; format: ADME; conditions: microsomes, 1 h; method in brief: as §6
[30] = Metabolic stability in rat liver microsome assessed as metabolic bioavailability at 0.1 uM in presence of NADPH incubated upto 60 mins by LC-MS/MS analysis; format: ADME; conditions: liver microsomes; method in brief: as §6
[31] = Metabolic stability in human liver microsome assessed as metabolic bioavailability at 0.1 uM in presence of NADPH incubated upto 60 mins by LC-MS/MS analysis; format: ADME; conditions: liver microsomes; method in brief: as §6

Row | Compound | MIC (Escherichia coli [1]) [µg/mL] | MIC (Escherichia coli [2]) [µg/mL] | MIC (Escherichia coli [3]) [µg/mL] | MIC (Klebsiella pneumoniae [4]) [µg/mL] | MIC (Klebsiella pneumoniae [5]) [µg/mL] | MIC (Klebsiella pneumoniae [6]) [µg/mL] | MIC (Acinetobacter baumannii [7]) [µg/mL] | MIC (Acinetobacter baumannii [8]) [µg/mL] | MIC (Pseudomonas aeruginosa [9]) [µg/mL] | MIC (Pseudomonas aeruginosa [10]) [µg/mL] | AUC(0-inf) [11] [ng·h/mL] | half-life [12] [h] | MRT [13] [h] | clearance [14] [mL/min/kg] | Vd [15] [L/kg] | further results
1 | CCNc1cc(F)cc2c1[nH]c1nc(Oc3cnc(C)nc3)nc(N3CC(=C(C)[C@@H](C)N)C3)c12 | 4 (≈ 8.65 µM) | 1 (≈ 2.16 µM) | 1 (≈ 2.16 µM) | > 8 | > 64 | > 64 | 2 (≈ 4.32 µM) | 2 (≈ 4.32 µM) | > 64 | > 64 | 1290 | 6.7 | 4.3 | 64.7 | 16.7 | 
2 | CNc1cc(F)cc2c1[nH]c1nc(Oc3cnc(C)nc3)nc(N3CC4CCNC4C3)c12 (racemic) | 0.5 (≈ 1.15 µM) | 0.5 (≈ 1.15 µM) | 0.25 (≈ 0.575 µM) | 2 (≈ 4.6 µM) | 4 (≈ 9.21 µM) | 1 (≈ 2.3 µM) | 0.5 (≈ 1.15 µM) | 0.25 (≈ 0.575 µM) | 16 (≈ 36.8 µM) | 4 (≈ 9.21 µM) |  |  |  |  |  | MIC (Staphylococcus aureus [16]): 0.015 µg/mL (≈ 0.0345 µM); MIC (Staphylococcus aureus [17]): < 0.008 µg/mL; MIC [18]: < 0.008 µg/mL; MIC (Escherichia coli [19]): 0.25 µg/mL (≈ 0.575 µM); MIC (Escherichia coli [20]): 0.06 µg/mL (≈ 0.138 µM); MIC (Pseudomonas aeruginosa [21]): 0.5 µg/mL (≈ 1.15 µM); inhibition at 2 min, 40 µM [22]: 70.5%; IC50 [23]: 12.3 µM; CC50 at 48 h [24]: 24 µM; CC50 at 48 h [25]: 21.8 µM
3 | [2H]C([2H])([2H])Nc1cc(F)cc2c1[nH]c1nc(Oc3cnc(C)nc3)nc(N3CC(=C(C)[C@@H](C)N)C3)c12 | 0.5 (≈ 1.11 µM) | 0.25 (≈ 0.554 µM) | 0.125 (≈ 0.277 µM) | 1 (≈ 2.21 µM) | 4 (≈ 8.86 µM) | 2 (≈ 4.43 µM) | 0.25 (≈ 0.554 µM) | 0.25 (≈ 0.554 µM) | 4 (≈ 8.86 µM) | 2 (≈ 4.43 µM) | 634 | 6.5 | 5.6 | 132 | 44.5 | half-life at 0.1 µM [26]: 9.8 min; half-life at 0.1 µM [27]: 2.98 h; CLH [28]: 215 mL/min/g; CLH [29]: 11.7 mL/min/g; Fh at 1 h, 0.1 µM [30]: 17.2%; Fh at 1 h, 0.1 µM [31]: 62.6%
